Test results from ChEMBL document CHEMBL3612019, “Revisiting 1,3,4-Oxadiazol-2-ones: Utilization in the Development of ABHD6 Inhibitors” (Bioorg Med Chem, 2015).
Calls of active or inactive are those of the source. The calls are words filed in the database; no cut-off is given here.

What was measured:
Monoglyceride lipase = molecular target: T1, Monoglyceride lipase (Homo sapiens, UniProt Q99685); assay: Inhibition of human MAGL expressed in HEK293 cells pre-incubated for 10 mins before 2-AG substrate addition by HPLC method; assay type: cell-based; conditions: read-out: IC50
T1 sequence (Q99685 whole entry): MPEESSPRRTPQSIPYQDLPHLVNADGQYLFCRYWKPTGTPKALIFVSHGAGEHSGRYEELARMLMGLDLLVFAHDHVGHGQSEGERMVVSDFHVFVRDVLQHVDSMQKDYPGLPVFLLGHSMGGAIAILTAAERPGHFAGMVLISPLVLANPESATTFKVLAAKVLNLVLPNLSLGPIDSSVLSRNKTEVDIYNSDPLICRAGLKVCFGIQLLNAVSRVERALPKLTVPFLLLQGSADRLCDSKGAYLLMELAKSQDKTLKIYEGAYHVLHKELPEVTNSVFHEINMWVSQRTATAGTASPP
Procedure, shortened: (§1)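 Lysates of hMAGL-overexpressing HEK293 cells in 50 mM Tris–HCl pH 7.4 with 1 mM EDTA. After a 10 min preincubation with inhibitor or DMSO, 2-AG was added (final 50 µM) and incubated 10 min at 37 °C. The reaction was stopped and samples centrifuged. Arachidonic acid formation and 2-AG depletion were measured by HPLC. Replicates as for the FAAH assay.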

[1] = molecular target: T2, Monoacylglycerol lipase ABHD6 (Homo sapiens) (UniProt Q9BV23); conditions: HEK293, 1 uM
T2 sequence (whole entry): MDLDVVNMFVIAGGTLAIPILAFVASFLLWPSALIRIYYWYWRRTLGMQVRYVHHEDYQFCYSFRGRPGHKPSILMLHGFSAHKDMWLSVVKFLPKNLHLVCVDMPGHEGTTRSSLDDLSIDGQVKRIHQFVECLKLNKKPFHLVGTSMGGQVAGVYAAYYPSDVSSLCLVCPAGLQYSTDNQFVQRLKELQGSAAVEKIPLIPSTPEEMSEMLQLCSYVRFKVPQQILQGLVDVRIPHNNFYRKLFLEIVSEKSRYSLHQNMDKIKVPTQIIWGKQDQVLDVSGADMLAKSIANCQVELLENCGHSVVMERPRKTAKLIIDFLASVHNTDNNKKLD

[2] = molecular target: T3, Monoglyceride lipase (Homo sapiens) (UniProt Q99685); assay: Inhibition of human MAGL expressed in HEK293 cells at 20 uM pre-incubated for 10 mins before 2-AG substrate addition by HPLC method; assay type: cell-based; procedure, shortened: as §1
T3 sequence (whole entry): T1 sequence (Q99685 whole entry)

[3] = molecular target: T4, Monoacylglycerol lipase ABHD6 (Homo sapiens, UniProt Q9BV23); assay: Inhibition of human ABHD6 expressed in HEK293 cells at 1 uM pre-incubated for 10 mins before 2-AG substrate addition followed by rapid 40 fold compound dilution measured after 60 mins by HPLC method; assay type: cell-based
T4 sequence (Q9BV23 whole entry): T2 sequence (whole entry)

[4] = molecular target: T5, Fatty-acid amide hydrolase 1 (Homo sapiens) (UniProt O00519); assay: Inhibition of human FAAH expressed in COS7 cell membranes at 20 uM pre-incubated for 10 mins before [3H]-AEA substrate addition by liquid scintillation counting; conditions: COS-7
T5 sequence (whole entry): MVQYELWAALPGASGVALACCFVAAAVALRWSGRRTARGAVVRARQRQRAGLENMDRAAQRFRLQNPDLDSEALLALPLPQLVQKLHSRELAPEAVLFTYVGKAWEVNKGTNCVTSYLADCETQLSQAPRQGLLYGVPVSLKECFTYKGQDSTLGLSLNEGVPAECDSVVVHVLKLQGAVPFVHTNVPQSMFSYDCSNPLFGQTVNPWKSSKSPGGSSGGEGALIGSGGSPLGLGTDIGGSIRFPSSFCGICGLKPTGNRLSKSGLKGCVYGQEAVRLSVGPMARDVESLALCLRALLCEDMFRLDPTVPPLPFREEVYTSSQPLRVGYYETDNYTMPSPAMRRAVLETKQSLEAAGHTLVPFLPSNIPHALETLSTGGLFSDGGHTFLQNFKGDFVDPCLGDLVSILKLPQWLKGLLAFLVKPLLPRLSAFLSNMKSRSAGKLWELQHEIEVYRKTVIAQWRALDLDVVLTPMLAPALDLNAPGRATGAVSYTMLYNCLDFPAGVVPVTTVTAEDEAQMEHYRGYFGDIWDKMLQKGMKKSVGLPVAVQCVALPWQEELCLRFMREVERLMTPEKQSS

[5] = molecular target: T6, Fatty-acid amide hydrolase 1 (Mus musculus) (UniProt O08914); assay: Inhibition of FAAH in mouse whole brain membranes at 32.5 uM incubated for 1 hr by TAMRA-FP probe based competitive activity-based protein profiling assay; assay type: cell membranes; conditions: Membrane
T6 sequence (whole entry): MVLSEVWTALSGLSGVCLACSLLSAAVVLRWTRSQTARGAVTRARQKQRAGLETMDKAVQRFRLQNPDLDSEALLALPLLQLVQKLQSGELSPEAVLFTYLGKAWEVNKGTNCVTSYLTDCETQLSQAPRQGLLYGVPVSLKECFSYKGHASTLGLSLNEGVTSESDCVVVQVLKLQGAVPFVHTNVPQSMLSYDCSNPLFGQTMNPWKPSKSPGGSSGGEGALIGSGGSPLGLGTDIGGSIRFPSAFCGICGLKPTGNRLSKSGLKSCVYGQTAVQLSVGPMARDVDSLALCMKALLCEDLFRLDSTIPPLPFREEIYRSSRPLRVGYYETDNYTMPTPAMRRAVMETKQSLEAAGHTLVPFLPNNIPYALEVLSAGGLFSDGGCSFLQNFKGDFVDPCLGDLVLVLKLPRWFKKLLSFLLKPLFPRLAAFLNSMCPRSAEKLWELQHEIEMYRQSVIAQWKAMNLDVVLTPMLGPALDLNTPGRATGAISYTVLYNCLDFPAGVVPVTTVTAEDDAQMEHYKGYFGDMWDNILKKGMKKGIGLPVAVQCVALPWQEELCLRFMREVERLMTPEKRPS
Procedure, shortened: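 Competitive ABPP on mouse brain membranes (100 µg) treated 1 h with DMSO or inhibitor. TAMRA-FP labelling then ran 1 h at RT (final probe 2 µM). Reaction was quenched with gel loading buffer and proteins resolved by 10% SDS–PAGE for fluorescent band read-out. WWL70 located the ABHD6 band. Gels are representative of two experiments.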

[6] = molecular target: Cannabinoid receptor 1 (Rattus norvegicus) (UniProt P20272); assay: Agonist activity at CB1R in rat cerebellar membranes at 10 uM by [35S]GTPgammaS binding assay; assay type: functional, cell membranes; conditions: Cerebellum, Membrane
Procedure, shortened: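 Rat cerebellar membranes, [35S]GTPγS binding. Agonist activity is read as % of basal binding. Antagonist activity is read as % of the HU210-evoked response. Compound tested at 10 µM. Values are mean (range), n = 2.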

[7] = molecular target: T3, Monoglyceride lipase (Homo sapiens); assay: Inhibition of human MAGL expressed in HEK293 cells at 10 uM pre-incubated for 10 mins before 2-AG substrate addition by HPLC method; assay type: cell-based; procedure, shortened: as §1

Cannabinoid receptor 1 (Rattus norvegicus), sequence (P20272 whole entry): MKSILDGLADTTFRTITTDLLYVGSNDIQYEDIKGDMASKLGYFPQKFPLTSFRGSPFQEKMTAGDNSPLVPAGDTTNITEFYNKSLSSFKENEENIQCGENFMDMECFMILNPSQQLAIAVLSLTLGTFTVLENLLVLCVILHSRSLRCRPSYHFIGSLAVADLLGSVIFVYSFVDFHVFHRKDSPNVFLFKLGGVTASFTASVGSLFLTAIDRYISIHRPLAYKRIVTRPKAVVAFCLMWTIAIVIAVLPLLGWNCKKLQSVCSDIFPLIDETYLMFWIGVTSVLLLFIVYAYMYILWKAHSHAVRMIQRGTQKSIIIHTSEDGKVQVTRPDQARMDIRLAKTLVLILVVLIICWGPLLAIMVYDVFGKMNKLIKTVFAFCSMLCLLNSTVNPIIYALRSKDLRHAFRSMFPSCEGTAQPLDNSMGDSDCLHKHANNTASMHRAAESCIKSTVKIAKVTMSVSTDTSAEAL

For `Nc1cccc(Cn2nc(Oc3ccccc3)oc2=O)c1`, the IC50 (Monoglyceride lipase) was 7.94 µM.

With `COc1nn(Cc2cccc(N)c2)c(=O)o1` the inhibition [1] was “Active”, the inhibition [2] was 33% and the IC50 [3] was 3.63 µM. For the same compound, the inhibition [4] was 41%, the inhibition [5] was “Active” and the Activity [6] was 96%. It also gave an inhibition [7] of 21%.
